Measurements from ChEMBL document CHEMBL1124862 (J Med Chem, 1990).

Tests used:
[1] = molecular target: T1, 5-hydroxytryptamine receptor 1A (Rattus norvegicus, UniProt P19327); experiment: Displacement of [3H]8-OH-DPAT from rat cortex 5-hydroxytryptamine 1A receptor
T1 sequence (P19327 whole entry): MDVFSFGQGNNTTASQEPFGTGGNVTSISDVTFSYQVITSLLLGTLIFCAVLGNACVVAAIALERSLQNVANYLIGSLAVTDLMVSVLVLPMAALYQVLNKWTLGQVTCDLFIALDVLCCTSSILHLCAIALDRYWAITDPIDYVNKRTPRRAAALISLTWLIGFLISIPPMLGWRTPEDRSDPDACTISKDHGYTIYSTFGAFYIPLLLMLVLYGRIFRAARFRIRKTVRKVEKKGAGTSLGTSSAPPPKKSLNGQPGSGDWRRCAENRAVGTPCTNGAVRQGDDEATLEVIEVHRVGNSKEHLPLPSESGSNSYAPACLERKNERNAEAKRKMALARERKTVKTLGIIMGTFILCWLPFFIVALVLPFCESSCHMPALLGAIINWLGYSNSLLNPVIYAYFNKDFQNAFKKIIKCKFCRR

[2] = molecular target: T2, 5-hydroxytryptamine receptor 1B (Rattus norvegicus, UniProt P28564); experiment: Inhibitory activity against 5-hydroxytryptamine 1B receptor of rat cortex using [3H]5-HT
Summary of the method: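 Competition binding in rat cortex membranes, using the radioligand named in each line at a concentration of approximately its K_D.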

[3] = molecular target: Serotonin 2 (5-HT2) receptor (Rattus norvegicus, UniProt P30994+P08909+P14842); experiment: Compound was evaluated for its inhibitory activity against 5-hydroxytryptamine 2 receptor of rat anterior cortex using [3H]ketanserin as the radioligand
Rattus norvegicus = species on record: Rattus norvegicus; experiment: Effect of direct injection into the PVN (paraventricular medial hypothalamus) of rats on feeding behavior and the inhibition of food intake; assay type: functional
Summary of the method: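 Seven days later they were food-deprived for 24 h with water available. Each rat received a PVN infusion at 1 μL/min of test agent (16 μg) or 5-HT (32 μg) in 0.9% NaCl, or vehicle. Food eaten over 30 min was weighed. Groups were compared by two-tailed t test, and rats with misplaced cannulae were excluded after histology.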

[4] = molecular target: T2, 5-hydroxytryptamine receptor 1B; experiment: Inhibition of Forskolin-stimulated adenylate cyclase activity against 5-hydroxytryptamine 1B receptor of rat substantia nigra; assay type: functional
Summary of the method: (§1)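 Washed membranes came from guinea pig hippocampus, rat substantia nigra or guinea pig substantia nigra. They were incubated at 30 °C with [α-³²P]ATP, 3 μM forskolin and varying agonist concentrations. The reaction was stopped with 3% SDS. [³²P]cAMP was isolated by two-column chromatography and counted by scintillation, in pmol/mg protein/min. Points were run in triplicate, and EC50 came from at least three experiments.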

5-HT1A receptor = 5-HT1A receptor (Cavia porcellus, UniProt A0A286Y074); experiment: Inhibition of Forskolin-stimulated adenylate cyclase activity against 5-hydroxytryptamine 1A receptor of guinea pig hippocampus; assay type: functional, tissue-based; summary of the method: as §1
[5] = molecular target: 5-hydroxytryptamine receptor 1D (Cavia porcellus, UniProt Q60484); experiment: Inhibition of Forskolin-stimulated adenylate cyclase activity against 5-hydroxytryptamine 1D receptor of guinea pig substantia nigra
Summary of the method: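 Washed membranes from freshly dissected guinea pig substantia nigra, incubated at 30 °C with [α-³²P]ATP plus 3 μM forskolin and varying agonist concentrations. Reaction stopped with 3% SDS. [³²P]cAMP separated from [³²P]ATP on two columns and counted by liquid scintillation, as pmol/mg protein/min. EC50 from at least three experiments, each in triplicate.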

[6] = molecular target: T2, 5-hydroxytryptamine receptor 1B; experiment: Inhibitory activity against 5-hydroxytryptamine 1B receptor of rat cortex using [3H]5-HT as the radioligand.

T2 sequence (P28564 whole entry): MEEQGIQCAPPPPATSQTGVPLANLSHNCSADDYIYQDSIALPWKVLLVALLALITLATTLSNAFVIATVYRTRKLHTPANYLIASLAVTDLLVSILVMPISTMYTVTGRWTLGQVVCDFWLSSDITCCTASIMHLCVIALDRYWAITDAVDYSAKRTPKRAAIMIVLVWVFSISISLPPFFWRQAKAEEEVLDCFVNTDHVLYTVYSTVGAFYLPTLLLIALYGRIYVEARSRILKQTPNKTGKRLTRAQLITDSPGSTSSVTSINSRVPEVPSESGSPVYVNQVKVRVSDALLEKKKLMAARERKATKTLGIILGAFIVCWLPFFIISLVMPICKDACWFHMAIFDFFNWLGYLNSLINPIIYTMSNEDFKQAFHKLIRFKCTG
Sequence of 5-hydroxytryptamine receptor 1D (Q60484 whole entry): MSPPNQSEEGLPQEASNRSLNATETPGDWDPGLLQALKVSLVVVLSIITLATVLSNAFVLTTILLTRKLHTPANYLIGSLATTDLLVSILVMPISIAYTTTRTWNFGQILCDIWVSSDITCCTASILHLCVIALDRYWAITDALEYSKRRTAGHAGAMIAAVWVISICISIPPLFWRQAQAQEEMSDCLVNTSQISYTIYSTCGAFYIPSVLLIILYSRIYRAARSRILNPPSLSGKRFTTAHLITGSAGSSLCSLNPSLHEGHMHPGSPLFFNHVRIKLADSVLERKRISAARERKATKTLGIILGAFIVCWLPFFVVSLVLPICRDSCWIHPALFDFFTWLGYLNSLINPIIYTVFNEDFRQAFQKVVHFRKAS

SMILES	IC50 [1]	IC50 [2]	IC50 [3]	other results
N#Cc1ccc2[nH]cc(C3=CCNCC3)c2c1	32 nM	0.8 nM	–	–
CN1CCN(c2nc3cc(C(F)(F)F)ccc3n3cccc23)CC1	19 nM	150 nM	6800 nM	–
Brc1ccc2[nH]cc(C3=CCNCC3)c2c1	13 nM	3.2 nM	–	–
O=[N+]([O-])c1ccc2[nH]cc(C3=CCNCC3)c2c1	36 nM	3.5 nM	–	–
Clc1ccc2[nH]cc(C3=CCNCC3)c2c1	26 nM	3.3 nM	–	–
FC(F)(F)c1ccc2c(c1)nc(N1CCNCC1)c1cccn12	37 nM	21 nM	> 10000 nM	–
COc1ccc2[nH]cc(C3=CCNCC3)c2c1 [RU-24969]	–	2 nM	–	–
Oc1ccc2[nH]cc(C3=CCNCC3)c2n1	3000 nM	15 nM	> 10000 nM	g/30min (Rattus norvegicus): 0.12; EC50 [4]: 56 nM; EC50 (5-HT1A receptor): > 10000 nM
Oc1ccc2[nH]cc(C3=CCNCC3)c2c1	30 nM	1.2 nM	–	–
NCCc1c[nH]c2ccc(O)cc12 [SEROTONIN]	–	–	–	g/30min (Rattus norvegicus): 1.15; EC50 [5]: 16 nM
C1=C(c2c[nH]c3ccccc23)CCNC1	140 nM	–	–	IC50 [6]: 3.7 nM
FC(F)(F)c1cccc(N2CCNCC2)c1	290 nM	27 nM	570 nM	–
Fc1ccc2[nH]cc(C3=CCNCC3)c2c1	65 nM	1.9 nM	–	–
